Source: ChEMBL document CHEMBL3351838, “Ligand-based pharmacophore modeling and virtual screening for the discovery of novel 17β-hydroxysteroid dehydrogenase 2 inhibitors” (J Med Chem, 2014)

Experiments:
[1] = molecular target: T1, 17-beta-hydroxysteroid dehydrogenase type 2 (Homo sapiens) (UniProt P37059); assay: Inhibition of 17beta-HSD2 (unknown origin) expressed in HEK293 cells lysate assessed as residual enzyme activity at 20 uM; format: cell-free
T1 sequence (whole entry): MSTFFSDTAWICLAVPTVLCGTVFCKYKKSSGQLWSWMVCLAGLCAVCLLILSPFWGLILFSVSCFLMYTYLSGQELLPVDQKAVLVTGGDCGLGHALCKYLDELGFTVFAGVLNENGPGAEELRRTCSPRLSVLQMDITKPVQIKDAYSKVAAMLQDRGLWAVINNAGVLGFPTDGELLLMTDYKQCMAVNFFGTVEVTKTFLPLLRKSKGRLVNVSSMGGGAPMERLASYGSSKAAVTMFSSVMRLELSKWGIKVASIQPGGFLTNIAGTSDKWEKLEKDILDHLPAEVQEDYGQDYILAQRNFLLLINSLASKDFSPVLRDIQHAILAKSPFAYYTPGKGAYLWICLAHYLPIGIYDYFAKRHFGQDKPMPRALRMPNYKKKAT
How it was run: (§1)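 Human 17β-HSD2 from lysates of calcium-phosphate-transfected HEK-293 cells (harvested 48 h). Incubated 10 min at 37 °C in TS2 buffer (pH 7.4) with inhibitor or 0.2% DMSO/chloroform. Substrate 190 nM unlabeled plus 10 nM radiolabeled estradiol with 500 μM NAD+. Stopped with excess estradiol/estrone. Radiolabeled steroids separated by TLC and counted; at least three independent measurements. Rest activity at 20 μM as % of control.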

[2] = molecular target: T2, 11-beta-hydroxysteroid dehydrogenase 1 (Homo sapiens, UniProt P28845); assay: Inhibition of 11beta-HSD1 (unknown origin) expressed in HEK293 cells lysate assessed as residual enzyme activity at 20 uM; format: cell-free
How it was run: (§2)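 Lysates of stably transfected cells expressing 11β-HSD1 or 11β-HSD2, 10 min at 37 °C in TS2 buffer (pH 7.4) with inhibitor or 0.2% DMSO solvent. Reactions stopped after 10 min with excess unlabeled cortisone/cortisol. Steroids separated by TLC and quantified by scintillation counting. At least three independent measurements. Lines 2 and 3 report rest activity at 20 μM as % of control.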
Target sequence in this assay (P28845 whole entry, looked up): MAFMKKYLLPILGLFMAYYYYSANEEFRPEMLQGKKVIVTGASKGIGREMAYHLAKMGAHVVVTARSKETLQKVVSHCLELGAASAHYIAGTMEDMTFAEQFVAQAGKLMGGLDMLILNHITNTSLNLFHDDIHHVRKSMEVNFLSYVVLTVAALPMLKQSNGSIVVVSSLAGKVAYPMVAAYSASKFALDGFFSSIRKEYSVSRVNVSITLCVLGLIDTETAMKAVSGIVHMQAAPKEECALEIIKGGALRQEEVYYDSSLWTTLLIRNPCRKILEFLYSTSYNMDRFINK

[3] = molecular target: T3, 11-beta-hydroxysteroid dehydrogenase type 2 (Homo sapiens) (UniProt P80365); assay: Inhibition of 11beta-HSD2 (unknown origin) expressed in HEK293 cells lysate assessed as residual enzyme activity at 20 uM; format: cell-free; how it was run: as §2
T3 sequence (whole entry): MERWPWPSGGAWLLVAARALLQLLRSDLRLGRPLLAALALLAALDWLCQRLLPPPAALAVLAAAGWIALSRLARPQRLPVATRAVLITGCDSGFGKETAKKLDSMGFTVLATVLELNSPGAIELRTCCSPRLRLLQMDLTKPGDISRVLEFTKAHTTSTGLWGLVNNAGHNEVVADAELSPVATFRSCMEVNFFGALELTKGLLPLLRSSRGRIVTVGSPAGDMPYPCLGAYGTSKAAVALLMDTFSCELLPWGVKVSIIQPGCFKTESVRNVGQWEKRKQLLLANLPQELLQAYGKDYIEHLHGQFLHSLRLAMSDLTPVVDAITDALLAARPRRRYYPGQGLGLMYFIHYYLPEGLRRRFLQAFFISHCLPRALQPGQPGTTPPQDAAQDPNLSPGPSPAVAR

[4] = molecular target: T4, 17-beta-hydroxysteroid dehydrogenase type 2 (Homo sapiens, UniProt P37059); assay: Inhibition of 17beta-HSD2 (unknown origin) expressed in HEK293 cells lysate; format: cell-free; how it was run: as §1
T4 sequence (P37059 whole entry): T1 sequence (whole entry)

[5] = molecular target: T5, 17-beta-hydroxysteroid dehydrogenase type 1 (Homo sapiens) (UniProt P14061); assay: Inhibition of 17beta-HSD1 (unknown origin) expressed in HEK293 cells lysate assessed as residual enzyme activity at 20 uM; format: cell-free
T5 sequence (whole entry): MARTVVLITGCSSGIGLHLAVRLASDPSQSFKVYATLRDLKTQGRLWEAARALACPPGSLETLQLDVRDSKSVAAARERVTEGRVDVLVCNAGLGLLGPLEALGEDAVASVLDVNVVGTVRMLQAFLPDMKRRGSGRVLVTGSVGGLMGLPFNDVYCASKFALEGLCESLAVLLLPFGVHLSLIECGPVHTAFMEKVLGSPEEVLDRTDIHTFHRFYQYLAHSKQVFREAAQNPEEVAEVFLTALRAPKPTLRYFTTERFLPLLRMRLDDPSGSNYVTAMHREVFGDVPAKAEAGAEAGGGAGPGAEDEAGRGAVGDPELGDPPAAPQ
How it was run: (§3)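 Lysate of HEK-293 cells transfected by calcium phosphate with human 17β-HSD1, harvested after 48 h. Incubated 10 min at 37 °C in TS2 buffer (pH 7.4) with inhibitor or 0.2% DMSO/chloroform. Substrate 190 nM unlabeled plus 10 nM radiolabeled estrone with 500 μM NADPH. Stopped with excess estradiol/estrone. TLC separation and scintillation counting; at least three independent measurements.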

[6] = molecular target: T6, 17-beta-hydroxysteroid dehydrogenase type 3 (Homo sapiens) (UniProt P37058); assay: Inhibition of 17beta-HSD3 (unknown origin) expressed in intact HEK293 cells assessed as residual enzyme activity at 20 uM; format: cell-based
T6 sequence (whole entry): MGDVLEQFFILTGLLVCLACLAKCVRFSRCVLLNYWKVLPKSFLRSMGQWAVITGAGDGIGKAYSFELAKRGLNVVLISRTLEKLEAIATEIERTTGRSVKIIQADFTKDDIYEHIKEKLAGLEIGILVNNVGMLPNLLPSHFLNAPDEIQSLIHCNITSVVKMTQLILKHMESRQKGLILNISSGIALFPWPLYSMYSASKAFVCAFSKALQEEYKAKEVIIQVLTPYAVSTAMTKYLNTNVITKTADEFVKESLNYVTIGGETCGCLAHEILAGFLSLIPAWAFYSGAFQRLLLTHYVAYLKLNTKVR
How it was run: (§4)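 HEK-293 cells transiently transfected with 17β-HSD3 by calcium phosphate were seeded at 15 000 cells/well and tested 24 h later in charcoal-treated DMEM. Inhibitor was preincubated 20 min at 37 °C. Substrate was 190 nM unlabeled plus 10 nM radiolabeled androstenedione for 30 min. Reactions stopped with excess androstenedione/testosterone. TLC separation and scintillation counting.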

[7] = molecular target: T2, 11-beta-hydroxysteroid dehydrogenase 1; assay: Inhibition of 11beta-HSD1 (unknown origin) expressed in HEK293 cells lysate; format: cell-free; how it was run: as §2
Target sequence in this assay (P28845 whole entry): as the sequence (P28845 whole entry, looked up) above

[8] = molecular target: T4, 17-beta-hydroxysteroid dehydrogenase type 2; assay: Inhibition of 17beta-HSD2 (unknown origin) expressed in intact HEK293 cells; format: cell-based
How it was run: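 Transfected HEK-293 cells were seeded at 15 000 cells/well 24 h after transfection and assayed 24 h later in charcoal-treated DMEM. Inhibitor was preincubated 20 min at 37 °C, followed by 190 nM unlabeled plus 10 nM radiolabeled estradiol for 20 min. Reactions stopped with excess estradiol/estrone. Steroids separated by TLC and measured by scintillation counting.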

[9] = molecular target: T7, 17-beta-hydroxysteroid dehydrogenase type 3 (Homo sapiens, UniProt P37058); assay: Inhibition of 17beta-HSD3 (unknown origin) expressed in intact HEK293 cells; format: cell-based; how it was run: as §4
T7 sequence (P37058 whole entry): T6 sequence (whole entry)

[10] = molecular target: T8, 17-beta-hydroxysteroid dehydrogenase type 1 (Homo sapiens, UniProt P14061); assay: Inhibition of 17beta-HSD1 (unknown origin) expressed in HEK293 cells lysate; format: cell-free; how it was run: as §3
T8 sequence (P14061 whole entry): T5 sequence (whole entry)

Compound	Activity [1]	Activity [3]	IC50 [4]	Activity [5]	further results
COc1ccc(NS(=O)(=O)c2cc(C)ccc2C)cc1	> 70%	–	–	–	–
COc1ccc(/C=N/NC(=O)COc2c(Br)cc(C)cc2Br)c(OC)c1	38%	–	–	–	–
O=S(=O)(Nc1cccc(O)c1)c1ccc(Br)cc1	–	> 70%	4.9 µM	> 70%	Activity [2]: > 70%; Activity [6]: > 70%
CC(=O)Nc1ccc(S(=O)(=O)Oc2ccc3c(c2)NCCC3)cc1	> 70%	–	–	–	–
CCc1ccc(CC)c(S(=O)(=O)Nc2cc(OC)ccc2OC)c1	> 70%	–	–	–	–
COc1ccc(NS(=O)(=O)c2ccc(Cl)cc2)cc1	> 70%	–	–	–	–
CC(C)(C)c1ccc(S(=O)(=O)Oc2ccccc2O)cc1	6%	> 70%	0.24 µM	> 70%	IC50 [7]: 2.1 µM; IC50 [8]: 0.52 µM; IC50 [9]: 8.5 µM
COc1ccc(S(=O)(=O)Nc2ccc(O)c3c2CCCC3)cc1	–	> 70%	9.6 µM	> 70%	IC50 [7]: 8.1 µM; Activity [6]: > 70%
COc1cc(C)c(S(=O)(=O)Nc2ccc(C(=O)O)cc2)cc1C	> 70%	–	–	–	–
Cc1cc(Br)c(OCC(=O)N/N=C/c2c(C)cc(O)cc2O)c(Br)c1	64%	–	–	–	–
Cc1ccc(NS(=O)(=O)c2cccc(C(F)(F)F)c2)cc1O	25%	> 70%	7.1 µM	> 70%	Activity [2]: > 70%; Activity [6]: > 70%
CC(=O)Nc1ccccc1NS(=O)(=O)c1c(C)c(C)cc(C)c1C	> 70%	–	–	–	–
O=S(=O)(Nc1ccccc1CO)c1ccc(Cl)cc1	> 70%	–	–	–	–
Cc1ccc(NS(=O)(=O)c2cccc(Br)c2)cc1O	–	> 70%	6.3 µM	58%	Activity [2]: > 70%; Activity [6]: > 70%
CCC(=O)c1ccc(OS(=O)(=O)c2ccc(NC(C)=O)cc2)cc1	67%	–	–	–	–
COc1cc(C)c(S(=O)(=O)Nc2ccc(Cl)cc2)cc1C	> 70%	–	–	–	–
Cc1cc(C)c(S(=O)(=O)Nc2cccc(O)c2)cc1C	–	> 70%	3.3 µM	> 70%	Activity [2]: > 70%; Activity [6]: 43%
COc1cc(C)c(S(=O)(=O)Nc2cccc(O)c2)cc1C	15%	> 70%	6.9 µM	> 70%	Activity [2]: > 70%; Activity [6]: > 70%
O=C(CSc1ncccn1)Nc1cccc2nsnc12	> 70%	–	–	–	–
O=S(=O)(Nc1ccc(F)c(Cl)c1)c1ccc(F)cc1	45%	–	–	–	–

Compound	Activity [1]	Activity [3]	IC50 [4]	Activity [5]	further results
O=C(CSc1nccc(O)n1)Nc1cccc2nsnc12	8%	> 70%	1.5 µM	> 70%	Activity [2]: > 70%; IC50 [8]: 1.1 µM; Activity [6]: > 70%
Cc1cc(C)c(OCC(=O)N/N=C/c2ccc(O)cc2O)c(Br)c1	9%	61%	4.1 µM	52%	Activity [2]: 69%; IC50 [8]: 23 µM; IC50 [9]: 1.6 µM
Clc1ccc(Cl)c(-c2ccc(CNc3nn[nH]n3)o2)c1	29%	> 70%	33 µM	> 70%	Activity [2]: > 70%; Activity [6]: > 70%
O=S(=O)(Nc1cccc(Cl)c1)c1ccc(F)cc1	> 70%	–	–	–	–
COc1ccccc1OS(=O)(=O)c1ccc(C(C)(C)C)cc1	51%	–	–	–	–
O=S(=O)(Nc1ccccc1F)c1ccc(Br)cc1	> 70%	–	–	–	–
Cc1ccc(C)c(S(=O)(=O)Nc2ccc(O)cc2)c1	39%	–	–	–	–
Cc1ccc(NS(=O)(=O)c2ccc(Cl)cc2)cc1O	45%	–	–	–	–
CC(=O)Nc1ccccc1OS(=O)(=O)c1ccc(C)c(C)c1	> 70%	–	–	–	–
O=S(=O)(Nc1ccc(O)c(Cl)c1)c1ccc(F)cc1	9%	> 70%	3 µM	> 70%	Activity [2]: > 70%; IC50 [8]: 10 µM; IC50 [9]: 3.9 µM
Cc1cc(S(=O)(=O)Nc2cc(Cl)ccc2O)ccc1F	44%	–	–	–	–
CC(O)c1ccccc1NS(=O)(=O)c1ccc(F)cc1 (stereo not drawn)	> 70%	–	–	–	–
Cc1ccc(Cl)cc1NS(=O)(=O)c1ccc(F)cc1	> 70%	–	–	–	–
C/C(=N\NC(=O)COc1ccc(C)cc1Br)c1ccc(O)cc1O	> 70%	–	–	–	–
COc1ccccc1OS(=O)(=O)c1ccc(NC(C)=O)cc1	> 70%	–	–	–	–
COc1ccc(S(=O)(=O)Nc2ccc(C)c(O)c2)cc1	47%	–	–	–	–
Cc1cc(C)c(S(=O)(=O)Nc2ccc(O)cc2)c(C)c1	33%	–	–	–	–
Cc1cc(S(=O)(=O)Nc2cccc(O)c2)c(C)cc1Cl	–	> 70%	1 µM	–	Activity [2]: > 70%; IC50 [10]: 18 µM; Activity [6]: 53%
COc1ccc(S(=O)(=O)Nc2cccc(O)c2)c2c1CCCC2	–	> 70%	15 µM	53%	IC50 [7]: 13 µM; Activity [6]: > 70%
O=S(=O)(Nc1ccc(O)cc1)c1ccc(Cl)cc1	55%	–	–	–	–
